Measured values from ChEMBL document CHEMBL1139368, “Pt(II) complexes of a combretastatin A-4 analogous chalcone: effects of conjugation on cytotoxicity, tumor specificity, and long-term tumor growth suppression” (J Med Chem, 2009).
Calls of active or inactive are those of the source. The calls are words filed in the database; no cut-off is given here.

How the values were obtained:
[1] = system: A253 cell line; test: Suppression of regrowth in human A253 cells at 10 nM treated for 96 hrs and measured over 10 days by SRB assay; format: functional, cell-based
Summary of the method: (§1)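 SRB regrowth test: cells exposed 96 h to serial dilutions, chosen around IC₉₀, then fixed at once (day 0) or washed drug-free and grown in fresh medium for 2, 4, 6 or 10 days before SRB staining. Three independent experiments.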

[2] = system: NCI-H358; test: Cytotoxicity against human NCI-H358 cells after 96 hrs by SRB assay; format: functional, cell-based; details: NCI-H358, 96 h
Summary of the method: (§2)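 Monolayer cultures in RPMI 1640 with 10% heat-inactivated FBS and streptomycin/penicillin, 37 °C, 5% CO₂. Cells seeded day 0 at densities giving exponential growth, exposed day 1 to 0.001–10 μM, SRB read day 5 (96 h exposure); surviving cells as percentage of untreated controls, IC₅₀ taken from dose–response curves. Three independent experiments for some compounds, two for others.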

[3] = system: HL-60; test: Induction of apoptosis in human HL60 cells at 10 uM after 15 hrs by TUNEL assay; format: functional
Summary of the method: (§3)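 TUNEL with fluorescein-tagged nucleotides labelling 3'-OH DNA ends, on HL-60 and 518A2 cells exposed to 10 μM for 15 h. Apoptotic cells were counted as green fluorescent spots under fluorescence microscopy and related to total cell number.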

[4] = system: SW-1736; test: Cytotoxicity against human SW1736 cells after 96 hrs by SRB assay; format: functional, cell-based; details: SW-1736, 96 h; summary of the method: as §2
[5] = system: BT-474; test: Cytotoxicity against human BT474 cells after 96 hrs by SRB assay; format: functional, cell-based; details: BT-474, 96 h; summary of the method: as §2
[6] = Inhibition of tubulin polymerization at 3 uM; details: TDE = time-dependent effect
Summary of the method: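 Commercial fluorescence-based tubulin polymerization kit, run as the manufacturer directs, compounds at 3 μM. Polymerization followed as RFU at excitation 360 nm, emission 465 nm. Three independent experiments.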

[7] = system: HCT-116; test: Cytotoxicity against human HCT116 cells after 96 hrs by SRB assay; format: functional, cell-based; details: HCT-116, 96 h; summary of the method: as §2
[8] = system: MCF7; test: Cytotoxicity against human MCF7 cells after 96 hrs by SRB assay; format: functional, cell-based; details: MCF7, 96 h; summary of the method: as §2
[9] = Cytotoxicity against human A253 cells after 96 hrs by SRB assay; format: functional, cell-based; details: A253, 96 h; summary of the method: as §2
[10] = system: A2780; test: Induction of apoptosis in human A2780 cells assessed as PARP cleavage at 1 uM after 24 hrs by Western blot analysis; format: functional, cell-based
Summary of the method: (§4)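 Cells treated 24 h at 1 μM, then rinsed in PBS and lysed in RIPA buffer with protease inhibitors. 40 μg protein per lane on SDS–PAGE, blotted to nitrocellulose, blocked in 5% milk/PBST, probed 2 h with mouse monoclonals against caspase-3, PARP and actin (loading control). HRP secondary, ECL detection, compared with untreated control.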

[11] = Cytotoxicity against human 2102EP cells after 96 hrs by SRB assay; format: functional, cell-based; summary of the method: as §2
[12] = Induction of apoptosis in human WW070327 cells assessed as increase in cleaved/activated form of caspase 3 at 1 uM after 24 hrs by Western blot analysis; format: cell-based; details: ww070327, 24 h; summary of the method: as §4
[13] = Cytotoxicity against human H12.1 cells after 96 hrs by SRB assay; format: functional, cell-based; summary of the method: as §2
[14] = system: A549; test: Cytotoxicity against human A549 cells after 96 hrs by SRB assay; format: functional, cell-based; details: A549, 96 h; summary of the method: as §2
[15] = system: DLD-1; test: Induction of apoptosis in human DLD1 cells assessed as PARP cleavage at 1 uM after 24 hrs by Western blot analysis; format: functional, cell-based; summary of the method: as §4
[16] = system: 518A2; test: Induction of apoptosis in human 518A2 cells at 10 uM after 15 hrs by TUNEL assay; format: functional; summary of the method: as §3
[17] = Induction of apoptosis in human WW070327 cells assessed as PARP cleavage at 1 uM after 24 hrs by Western blot analysis; format: cell-based; details: ww070327, 24 h; summary of the method: as §4
[18] = system: HL-60; test: Induction of apoptosis in human HL60 cells assessed as processing of procaspase 9 to activated caspase 9 at 10 uM by Western blotting; format: functional, cell-based; details: TDE = time-dependent effect
Summary of the method: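 HL-60 cells at 0.5 × 10⁶/mL, exposed to 10 μM (in 1% DMF/99% PBS) at 37 °C, sampled at 0, 3, 7, 24 and 30 h. Lysed in Tris/NaCl/Triton X-100 buffer pH 7.4, 60 μg protein on 12% SDS–PAGE, PVDF blot, anti-caspase-9 1:10,000, HRP secondary, chemiluminescence. Procaspase-9 (~46 kDa) and cleaved form (~35 kDa) followed.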

[19] = Cytotoxicity against human 518A2 cells after 96 hrs by SRB assay; format: functional, cell-based; details: 518A2, 96 h; summary of the method: as §2
[20] = system: A-427; test: Cytotoxicity against human A427 cells after 96 hrs by SRB assay; format: functional, cell-based; details: A-427, 96 h; summary of the method: as §2
[21] = system: 518A2; test: Induction of apoptosis in human 518A2 cells assessed as increase in cleaved/activated form of caspase 3 at 1 uM after 24 hrs by Western blot analysis; format: functional, cell-based; summary of the method: as §4
[22] = system: A2780; test: Suppression of regrowth in human A2780 cells at 10 nM treated for 96 hrs and measured over 10 days by SRB assay; format: functional, cell-based; summary of the method: as §1
[23] = Cytotoxicity against human 1411HP cells after 96 hrs by SRB assay; format: functional, cell-based; summary of the method: as §2
[24] = system: FaDu; test: Cytotoxicity against human FADU cells after 96 hrs by SRB assay; format: functional, cell-based; summary of the method: as §2
[25] = system: A-431; test: Cytotoxicity against human A431 cells after 96 hrs by SRB assay; format: functional, cell-based; details: A-431, 96 h; summary of the method: as §2
[26] = system: HCT-8; test: Cytotoxicity against human HCT8 cells after 96 hrs by SRB assay; format: functional, cell-based; details: HCT-8, 96 h; summary of the method: as §2
[27] = system: HT-29; test: Cytotoxicity against human HT-29 cells after 96 hrs by SRB assay; format: functional, cell-based; details: HT-29, 96 h; summary of the method: as §2
[28] = system: SW480; test: Cytotoxicity against human SW480 cells after 96 hrs by SRB assay; format: functional, cell-based; details: SW480, 96 h; summary of the method: as §2
[29] = system: DLD-1; test: Cytotoxicity against human DLD1 cells after 96 hrs by SRB assay; format: functional, cell-based; details: DLD-1, 96 h; summary of the method: as §2
[30] = Cytotoxicity against human NCI-H322 cells after 96 hrs by SRB assay; format: functional, cell-based; details: NCI-H322, 96 h; summary of the method: as §2
[31] = system: A-431; test: Suppression of regrowth in human A431 cells at 10 nM treated for 96 hrs and measured over 10 days by SRB assay; format: functional, cell-based; summary of the method: as §1
[32] = system: DLD-1; test: Induction of apoptosis in human DLD1 cells assessed as increase in cleaved/activated form of caspase 3 at 1 uM after 24 hrs by Western blot analysis; format: functional, cell-based; summary of the method: as §4
[33] = system: A2780; test: Induction of apoptosis in human A2780 cells assessed as increase in cleaved/activated form of caspase 3 at 1 uM after 24 hrs by Western blot analysis; format: functional, cell-based; summary of the method: as §4
[34] = system: 518A2; test: Induction of apoptosis in human 518A2 cells assessed as PARP cleavage at 1 uM after 24 hrs by Western blot analysis; format: functional, cell-based; summary of the method: as §4
[35] = system: A2780; test: Cytotoxicity against human A2780 cells after 96 hrs by SRB assay; format: functional, cell-based; details: A2780, 96 h; summary of the method: as §2
[36] = system: 8505C; test: Cytotoxicity against human 8505C cells after 96 hrs by SRB assay; format: functional, cell-based; summary of the method: as §2

With `COc1ccc(/C=C/C(=O)c2cc(OC)c(OC)c(OC)c2)cc1O` as the molecule, how does the Activity [1] read?
The Activity was “Active”.

What about the IC50 [2] of the same molecule?
Its IC50 is 17.1 nM.

And the Activity [3]?
The Activity was 40%.

What about the IC50 [4] of the same molecule?
The IC50 was 27.5 nM.

And the IC50 [5]?
Its IC50 is 193 nM.

And the Activity [6]?
Its Activity is “tde”.

What about the IC50 [7] of the same molecule?
The IC50 was 25.1 nM.

And the IC50 [8]?
The IC50 was 22.3 nM.

And the IC50 [9]?
The IC50 was 22.8 nM.

What about the Activity [10] of the same molecule?
Its Activity is “Active”.

What about the IC50 [11] of the same molecule?
The IC50 was 31.4 nM.

And the Activity [12]?
Its Activity is “Not Active”.

What about the IC50 [13] of the same molecule?
The IC50 was 33.6 nM.

And the IC50 [14]?
The IC50 was 67.5 nM.

What about the Activity [15] of the same molecule?
Its Activity is “Active”.

And the Activity [16]?
The Activity was 50%.

What about the Activity [17] of the same molecule?
The Activity was “Not Active”.

And the Activity [18]?
The Activity was “tde”.

And the IC50 [19]?
The IC50 was 33.6 nM.

What about the IC50 [20] of the same molecule?
Its IC50 is 51.2 nM.

What about the Activity [21] of the same molecule?
The Activity was “Active”.

And the Activity [22]?
The Activity was “Active”.

What about the IC50 [23] of the same molecule?
The IC50 was 142 nM.

What about the IC50 [24] of the same molecule?
The IC50 was 41 nM.

What about the IC50 [25] of the same molecule?
Its IC50 is 15 nM.

And the IC50 [26]?
Its IC50 is 56 nM.

What about the IC50 [27] of the same molecule?
Its IC50 is 2600 nM.

What about the IC50 [28] of the same molecule?
Its IC50 is 102 nM.

And the IC50 [29]?
The IC50 was 32.3 nM.

And the IC50 [30]?
The IC50 was 39 nM.

What about the Activity [31] of the same molecule?
The Activity was “Active”.

What about the Activity [32] of the same molecule?
Its Activity is “Active”.

And the Activity [33]?
The Activity was “Active”.

And the Activity [34]?
The Activity was “Active”.

And the IC50 [35]?
The IC50 was 15.6 nM.

And the IC50 [36]?
The IC50 was 49.7 nM.
